From PubChem BioAssay
FLuc act counter – affects firefly luciferase, flagging false hits in luciferase stimulation screens; ATPlite luciferase biochemical, luminescence, 10 min; 0 = ATP-free wells, 1 = DMSO control; activation factor at 10 µM; 200,000 tested, under 10 active; AID 1027;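 active = luciferase activation factor, scaled between plate controls, of at least 2 with compound at 10 µM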
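Material: luciferase plus luciferin reagent, cell-free. Medium: PBS buffer for ATP. Also added: ATP substrate, dispensed from a 10.24 µM working solution in PBS. Doses: test compounds dosed from 2 mM stocks in 100% DMSO. Incubation: 10 min post-reagent at room temperature. Technique: light output (luminescence). Read-out basis: luminescence gain marking luciferase activators.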
NF-kB expr up – raises NF-kB expression in human neuronal cells; NF-kB reporter expression; stronger effect = higher value; fold change at 12.5 µM; actives 1.6% (n = 190,000); AID 1239; in the data active = fold change above about 3.3
FLuc inhib CS – counter-screen for luciferase assay inhibitors: firefly luciferase inhibition | inhibition, % at 10 µM | ATPLite firefly luciferase biochemical luminescence, 10 min | AID 1006 | actives 1.5% (n = 200,000);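 active = inhibition above about 50% when tested at 10 µM, limit read from the data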
Rad51 HR inh – Rad51 (human) homologous recombination inhibition. Q06609. hRad51 DNA strand exchange, fluorescence dequenching. inhibition, % at 10 µM. actives 0.085% (n = 200,000);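 active = inhibition above 40% at the single screening dose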;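 also: 0% = DMSO control wells and 100% = blanks with heterologous ssDNA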
Target sequence (Q06609 whole entry, looked up): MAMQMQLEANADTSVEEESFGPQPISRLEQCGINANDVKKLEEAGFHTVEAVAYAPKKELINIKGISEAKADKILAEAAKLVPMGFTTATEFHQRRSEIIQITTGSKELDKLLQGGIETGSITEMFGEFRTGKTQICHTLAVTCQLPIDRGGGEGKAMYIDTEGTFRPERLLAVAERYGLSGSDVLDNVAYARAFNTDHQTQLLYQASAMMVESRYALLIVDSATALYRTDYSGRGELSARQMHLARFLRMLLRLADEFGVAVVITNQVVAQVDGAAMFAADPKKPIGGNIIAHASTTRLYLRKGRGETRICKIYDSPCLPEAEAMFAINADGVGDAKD
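Read-out basis: percent inhibition relative to plate controls and blanks / Assay system: human Rad51 nucleoprotein filaments preassembled on unlabelled ssDNA / Timing: filaments 15 min 37 °C, then compound 30 min / Control set: per-plate controls and blanks / Technique: fluorescence dequenching at 485/520 nm / Compound: 10 µM final, single point / Also added: Fluorescein- and BHQ1-tagged 47-mer duplex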
STAT1 act – STAT1 signaling activation; NIH 3T3 STAT1-luciferase reporter, IFN-gamma, luminescence; 100% = IFN-gamma alone, no compound; actives 2.6% (n = 200,000); activation (% of control), % at 5.5 µM;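 active = activation above the screen-wide mean activation plus 3 SD, cut at about 130% in these data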;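 also: raw ratio to IFN-gamma control signal so 100% means no change and 0% no light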
APP 5'UTR act – APP 5'UTR luciferase reporter activation; SH-SY5Y APP 5'UTR luciferase reporter, luminescence; zero percent = DMSO vehicle wells; activation, % at 2 µM; actives 1% (n = 190,000); AID 1276;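 active = activation above a set limit, based on mean plus 3 SD of controls, cut at about 140% in these data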
STAT1 activ conf – STAT1 activation, confirmation assay. actives 97% (n = 1,200). AID 1262. NIH 3T3 STAT1-luciferase reporter, IFN-gamma potentiation, luminescence; 100% = IFN-gamma EC80 alone, no compound. activation (% of control), % at 5.7 µM. shares compounds with STAT1 act;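 active = activation above a set limit carried over from the earlier primary STAT1 screen, cut at about 140% in these data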;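 also: simple ratio to median IFN-gamma plus DMSO wells so 0% means no light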
NFkB act – NF-kappaB activation in STAT1 activator counter-screen; activation (% of control), % at 5.7 µM; actives 43% (n = 1,200); AID 1306; shares compounds with STAT1 act; HEK293T NF-kB luciferase reporter, TNF-alpha stimulated, luminescence; 100% = TNF-alpha with vehicle only;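 active = activation above the mean of solvent-only control wells plus 3 SD, set per campaign, cut at about 130% in these data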;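 also: TNF-alpha given at a submaximal dose yielding about 80% of full reporter signal; values are well signal over median control so 100% means no change and 0% no light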
STAT3 act 2 – activates human STAT3, counter-screen to STAT1 activators; shares compounds with STAT1 act; U3A cells STAT3-luciferase reporter, IL-6, luminescence; cells lack STAT1; 100 = IL-6 alone, no compound effect; activation (% of control), % at 5.7 µM; actives 46% (n = 1,200);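 active = activation above the solvent-only control well mean plus 3 SD, set per plate batch, cut at about 110% in these data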;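 also: 0% = no luminescence and 100% = median IL-6 plus DMSO wells; higher means more STAT3 reporter activation so hits are non-selective activators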
Starred values were filed as active, the others as inactive. Most compounds without a hit are left out; they make up all but 3.9% or so of the library.

How did O/N=C(/CCc1ccccc1)c1ccc2c(c1)OCCO2 do in these assays?
FLuc act counter: 1; NF-kB expr up: 2.5; FLuc inhib CS: 1; Rad51 HR inh: -13; STAT1 act: 155*; APP 5'UTR act: 58; STAT1 activ conf: 155*; NFkB act: 124; STAT3 act 2: 110

Results for O=c1c2c(nc3cc(-c4ccc(F)cc4)[nH]n13)CCC2 ?
FLuc act counter: 0.5; NF-kB expr up: 1; FLuc inhib CS: 51*; Rad51 HR inh: -53; STAT1 act: 152*; APP 5'UTR act: 99; STAT1 activ conf: 176*; NFkB act: 118; STAT3 act 2: 102

Results for CCOC(=O)c1sc2nc(-c3cccnc3)ccc2c1N ?
FLuc act counter: 0.2; NF-kB expr up: 8.2*; FLuc inhib CS: 77*; Rad51 HR inh: 5; STAT1 act: 176*; APP 5'UTR act: 156*; STAT1 activ conf: 251*; NFkB act: 141*; STAT3 act 2: 115*

What do the screens show for `O=C(Nc1nc2ccc([N+](=O)[O-])cc2s1)c1ccco1`?
FLuc act counter: 0.6; NF-kB expr up: 2.4; FLuc inhib CS: 40; Rad51 HR inh: 0; STAT1 act: 115; APP 5'UTR act: 76

What do the screens show for `CNC(=O)c1sc2nc(-c3ccc(OC)cc3)cn2c1C`?
FLuc act counter: 0.6; NF-kB expr up: 4.8*; FLuc inhib CS: 43; STAT1 act: 164*; APP 5'UTR act: 146*; STAT1 activ conf: 188*; NFkB act: 135*; STAT3 act 2: 105

What do the screens show for `O=C(/C=C/c1ccc(Cl)cc1Cl)N1CCN(c2ccccc2[N+](=O)[O-])CC1`?
FLuc act counter: 1; NF-kB expr up: 1.1; FLuc inhib CS: 2; Rad51 HR inh: -13; STAT1 act: 102; APP 5'UTR act: 8

Results for Cc1ccc(C(=O)NCc2n[nH]c(=S)n2-c2ccccc2)cc1[N+](=O)[O-] ?
FLuc act counter: 1; NF-kB expr up: 0.85; FLuc inhib CS: -2; Rad51 HR inh: -14; STAT1 act: 106; APP 5'UTR act: -10

What do the screens show for `O=C(Nc1ccc2nc3ccccc3nc2c1)c1ccccc1`?
FLuc act counter: 0.3; NF-kB expr up: 3.8*; FLuc inhib CS: 66*; Rad51 HR inh: -2; STAT1 act: 190*; APP 5'UTR act: 198*; STAT1 activ conf: 230*; NFkB act: 136*; STAT3 act 2: 100

Results for FC(F)(F)c1ccc(/C=N/NC(=S)NC2CCCCC2)cc1 ?
FLuc act counter: 1; NF-kB expr up: 1.6; FLuc inhib CS: -3; Rad51 HR inh: -2; STAT1 act: 107; APP 5'UTR act: -5

Results for COC(=O)c1cn[nH]c1NC(=S)Nc1ccccc1C ?
FLuc act counter: 0.5; NF-kB expr up: 1.7; FLuc inhib CS: 50; Rad51 HR inh: 6; STAT1 act: 151*; APP 5'UTR act: -2; STAT1 activ conf: 169*; NFkB act: 129; STAT3 act 2: 117*

How did Cc1ccnn1Cc1cc(C(=O)O)c2ccccc2n1 do in these assays?
FLuc act counter: 1; NF-kB expr up: 0.99; FLuc inhib CS: -1; Rad51 HR inh: 0; STAT1 act: 104; APP 5'UTR act: -8

How did COC(=O)CSc1nc2ccc(C)cc2cc1C#N do in these assays?
FLuc act counter: 1; NF-kB expr up: 11*; FLuc inhib CS: 0; Rad51 HR inh: -2; STAT1 act: 153*; APP 5'UTR act: 119; STAT1 activ conf: 275*; NFkB act: 152*; STAT3 act 2: 108

How did CCOC(=O)C(=O)c1csc(NC(=O)CCSc2ccc(C)cc2)n1 do in these assays?
FLuc act counter: 1.1; NF-kB expr up: 1.6; FLuc inhib CS: -8; Rad51 HR inh: 6; STAT1 act: 95; APP 5'UTR act: -14

Results for CCOc1ccc(S(=O)(=O)N2CCOCC2)cc1[N+](=O)[O-] ?
FLuc act counter: 1; NF-kB expr up: 1; FLuc inhib CS: -2; Rad51 HR inh: -26; STAT1 act: 96; APP 5'UTR act: -4

Results for COc1ccc(CNC(=O)C2(CC3CC(c4ccccc4)=NO3)CCNCC2)cc1 (stereo not drawn) ?
Rad51 HR inh: 2

Results for CCc1ccc(NC(=O)N2CCC(c3ccccc3)C2)cc1 (stereo not drawn) ?
FLuc act counter: 0.6; NF-kB expr up: 4.3*; FLuc inhib CS: 42; STAT1 act: 161*; APP 5'UTR act: 164*; STAT1 activ conf: 182*; NFkB act: 133; STAT3 act 2: 109

How did COC(=O)C[C@H]1c2cc(C(F)(F)F)ccc2S(=O)(=O)N1C1CCCC1 do in these assays?
Rad51 HR inh: -3

What do the screens show for `COc1ccc(-n2ncc3c(NCC4CCCO4)ncnc32)cc1` (stereo not drawn)?
FLuc act counter: 0.6; NF-kB expr up: 2.7; FLuc inhib CS: 38; Rad51 HR inh: 7; STAT1 act: 172*; APP 5'UTR act: 114; STAT1 activ conf: 182*; NFkB act: 131; STAT3 act 2: 122*

How did C=CCn1c(=O)c(C(=O)Nc2ccccc2S(N)(=O)=O)c(O)c2ccccc21 do in these assays?
FLuc act counter: 0.8; NF-kB expr up: 3.1; FLuc inhib CS: 16; Rad51 HR inh: 4; STAT1 act: 171*; APP 5'UTR act: 46; STAT1 activ conf: 187*; NFkB act: 129; STAT3 act 2: 146*

How did COC(=O)C(C)N1C(=O)S/C(=C/c2cc(C)n(-c3ccccn3)c2C)C1=O (stereo not drawn) do in these assays?
FLuc act counter: 0.4; NF-kB expr up: 3.6*; FLuc inhib CS: 58*; STAT1 act: 152*; APP 5'UTR act: 59; STAT1 activ conf: 173*; NFkB act: 133*; STAT3 act 2: 116*

How did CSc1ccccc1-c1nnc(-c2ccc(Cl)c(Cl)c2)o1 do in these assays?
FLuc act counter: 0.9; NF-kB expr up: 1.3; FLuc inhib CS: 6; Rad51 HR inh: 6; STAT1 act: 103; APP 5'UTR act: -3

How did O=C(c1ccc(-c2ccccc2Cl)s1)N1CCOCC1 do in these assays?
Rad51 HR inh: -4
